Legend:
[1] = target: Tyrosine-protein kinase ABL (Homo sapiens, UniProt P00519+P42684); assay: Inhibition of Abl tyrosine kinase; type: protein assay
K562 = assay: Cytotoxic effect in K562 cells; conditions: Homo sapiens
[2] = Alkylating activity (0.1 mM) was determined at pH 7.4; expressed as OD (540n m)/mM of drug); type: ADME; conditions: pH 7.4, 100 µM
Outline: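 Alkylation read as OD at 540 nm per mM of drug. Drug at 0.1 mM was pre-incubated with NBP in TRIS buffer pH 7.4 for 2 h at 37 °C, then triethylamine/acetone was added.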

SMILES	IC50 [1] [µM]	IC50 (K562) [µM]	Alkylating activity [2]
COCC/N=N/Nc1cccc(Nc2nccc(-c3cccnc3)n2)c1	8.6	5.39	
Nc1cccc(Nc2nccc(-c3cccnc3)n2)c1	> 10	21.7	
Cc1ccc(NC(=O)c2ccc(CN3CCN(C)CC3)cc2)cc1Nc1nccc(-c2cccnc2)n1 [IMATINIB]		0.11	
c1cc(N/N=N/CCN2CCOCC2)cc(Nc2nccc(-c3cccnc3)n2)c1	10	10.1	
Cn1nnc2c(C(N)=O)ncn2c1=O [TEMOZOLOMIDE]	> 100	156	0.0013
Cc1ccc(NC(=O)c2ccc(/N=N/N(C)C)cc2)cc1Nc1nccc(-c2cccnc2)n1	0.1946	2.16	0.0002
COCCN=NNc1ccc(C(=O)Nc2cccc(Nc3nccc(-c4cccnc4)n3)c2)cc1	0.903	16.2	0.0002
Cc1ccc(NC(=O)c2ccc(N)cc2)cc1Nc1nccc(-c2cccnc2)n1	> 10	68	0.0002
Cc1ccc(NC(=O)c2ccc(N=NN(C)CO)cc2)cc1Nc1nccc(-c2cccnc2)n1			0.0015
Cc1ccc(NC(=O)c2ccc(/N=N/N(C)CCCl)cc2)cc1Nc1nccc(-c2cccnc2)n1	0.8496	17.4	0.00014
Nc1ccc(C(=O)Nc2cccc(Nc3nccc(-c4cccnc4)n3)c2)cc1	4.89	9.88	
